Reference: ChEMBL document CHEMBL4765370, “Design, synthesis, and biological evaluation of aryl piperazines with potential as antidiabetic agents via the stimulation of glucose uptake and inhibition of NADH:ubiquinone oxidoreductase” (Eur J Med Chem, 2020)
Values after ≈ are worked out from the molar mass of the structure shown.

Legend:
[1] = AUClast in C57 Black mouse liver at 10 mg/kg, iv; assay type: ADME, organism-based; design: time 0 - last, route intravenous, dose 10 mg/kg
Procedure, shortened: (§1)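 Male C57BL/6 mice were given a single 10 mg/kg dose either intravenously or orally. The oral and IV solutions were formulated in 10% DMSO, 10% cremaphor and 80% saline. Concentrations in plasma and in the tissues collected were determined after dosing, with n = 3 per route. Values are given as mean ± SEM.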

[2] = Cmax in C57 Black mouse liver at 10 mg/kg, iv; assay type: ADME, organism-based; design: route intravenous, dose 10 mg/kg; procedure, shortened: as §1
[3] = Tmax in C57 Black mouse muscle at 10 mg/kg, iv; assay type: ADME, organism-based, Muscle tissue
Procedure, shortened: (§2)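 Male C57BL/6 mice (n = 3) dosed at 10 mg/kg by IV or oral (PO) route. Dosing solutions were formulated in 10% DMSO, 10% cremaphor and 80% saline. Compound levels were measured in plasma and tissues over time, and values are given as mean ± SEM.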

[4] = Volume of distribution in C57 Black mouse liver at 10 mg/kg, iv; assay type: ADME, organism-based; procedure, shortened: as §2
[5] = Half life in human microsomes at 1 uM up to 120 mins by HPLC/MS-MS analysis; assay type: ADME, Microsome
[6] = AUClast in C57 Black mouse liver at 10 mg/kg, po; assay type: ADME, organism-based; design: time 0 - last, route oral, dose 10 mg/kg; procedure, shortened: as §1
[7] = Cmax in C57 Black mouse liver at 10 mg/kg, po; assay type: ADME, organism-based; design: route oral, dose 10 mg/kg; procedure, shortened: as §1
[8] = Half life in C57 Black mouse liver at 10 mg/kg, po; assay type: ADME, organism-based; procedure, shortened: as §2
[9] = AUCall in C57 Black mouse spleen at 10 mg/kg, iv; assay type: ADME, organism-based; design: dose 10 mg/kg; procedure, shortened: as §1
[10] = Cmax in C57 Black mouse spleen at 10 mg/kg, iv; assay type: ADME, organism-based; design: route intravenous, dose 10 mg/kg; procedure, shortened: as §1
[11] = Half life in C57 Black mouse spleen at 10 mg/kg, iv; assay type: ADME, organism-based; procedure, shortened: as §2
[12] = AUCinfinity in C57 Black mouse spleen at 10 mg/kg, po; assay type: ADME, organism-based; design: time infinity, route oral, dose 10 mg/kg; procedure, shortened: as §1
[13] = AUCall in C57 Black mouse spleen at 10 mg/kg, po; assay type: ADME, organism-based; design: dose 10 mg/kg; procedure, shortened: as §1
[14] = Cmax in C57 Black mouse spleen at 10 mg/kg, po; assay type: ADME, organism-based; design: route oral, dose 10 mg/kg; procedure, shortened: as §1
[15] = AUCall in C57 Black mouse kidney at 10 mg/kg, iv; assay type: ADME, organism-based; design: dose 10 mg/kg; procedure, shortened: as §1
[16] = AUClast in C57 Black mouse kidney at 10 mg/kg, iv; assay type: ADME, organism-based; design: route intravenous, time 0 - last, dose 10 mg/kg; procedure, shortened: as §1
[17] = Cmax in C57 Black mouse kidney at 10 mg/kg, iv; assay type: ADME, organism-based; design: route intravenous, dose 10 mg/kg; procedure, shortened: as §1
[18] = AUCinfinity in C57 Black mouse kidney at 10 mg/kg, po; assay type: ADME, organism-based; design: route oral, time infinity, dose 10 mg/kg; procedure, shortened: as §1
[19] = AUCall in C57 Black mouse kidney at 10 mg/kg, po; assay type: ADME, organism-based; design: dose 10 mg/kg; procedure, shortened: as §1
[20] = Half life in C57 Black mouse kidney at 10 mg/kg, po; assay type: ADME, organism-based; procedure, shortened: as §2
[21] = Inhibition of NADH:ubiquinone oxidoreductase in rat liver mitochondria incubated for 3 mins
[22] = Half life in human hepatocytes at 1 uM up to 120 mins by HPLC-MS/MS analysis; assay type: ADME, cell-based, Hepatocyte
[23] = Intrinsic clearance in human hepatocytes at 1 uM up to 120 mins by HPLC-MS/MS analysis; assay type: ADME, cell-based, Hepatocyte; details: 2 h
[24] = Metabolic stability in human hepatocytes assessed as hepatic extraction ratio at 1 uM up to 120 mins by HPLC-MS/MS analysis; assay type: ADME, cell-based, Hepatocyte
Procedure, shortened: (§3)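 Cryopreserved hepatocytes (human or mouse) added to buffer containing compound at 1 µM; incubated at 37 °C up to 120 min, stopped with acetonitrile containing internal standard. Centrifuged supernatant analysed for parent compound by HPLC-MS/MS; n = 2. Half-life and intrinsic clearance (µL/min/10^6 cells) derived; extraction ratio reported from these.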

[25] = Metabolic stability in mouse hepatocytes assessed as hepatic extraction ratio at 1 uM up to 120 mins by HPLC-MS/MS analysis; assay type: ADME, cell-based, Hepatocyte; procedure, shortened: as §3
[26] = Protein binding human serum at 1 uM after 60 to 120 mins by HPLC-MS/MS analysis; assay type: ADME, cell-free; details: time 60-120 min, read-out: PB (converted)
[27] = Half life in human plasma at 1 uM after 60 to 120 mins by HPLC-MS/MS analysis; assay type: ADME, cell-free; details: time 60-120 min
Procedure, shortened: (§4)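 Buffer containing test compound at 1 µM was mixed with human or mouse blood plasma and incubated at 37 °C for 60–120 min. Parent compound remaining gave the plasma half-life and the percentage stable at 2 h.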

[28] = Half life in mouse plasma at 1 uM after 60 to 120 mins by HPLC-MS/MS analysis; assay type: ADME, cell-free; details: time 60-120 min; procedure, shortened: as §4
[29] = Tmax in C57 Black mouse plasma at 10 mg/kg, po; assay type: ADME, organism-based; procedure, shortened: as §2
[30] = Cmax in C57 Black mouse plasma at 10 mg/kg, po; assay type: ADME, organism-based; design: route oral, dose 10 mg/kg; procedure, shortened: as §1
[31] = Tmax in C57 Black mouse plasma at 10 mg/kg, iv; assay type: ADME, organism-based; procedure, shortened: as §2
[32] = AUClast in C57 Black mouse plasma at 10 mg/kg, iv; assay type: ADME, organism-based; design: route intravenous, time 0 - last, dose 10 mg/kg; procedure, shortened: as §1
[33] = Volume of distribution in C57 Black mouse plasma at 10 mg/kg, iv; assay type: ADME, organism-based; procedure, shortened: as §2
[34] = Cmax in C57 Black mouse brain at 10 mg/kg, po; assay type: ADME, organism-based; design: route oral, dose 10 mg/kg; procedure, shortened: as §1
[35] = AUCall in C57 Black mouse brain at 10 mg/kg, po; assay type: ADME, organism-based; design: dose 10 mg/kg; procedure, shortened: as §1
[36] = Cmax in C57 Black mouse brain at 10 mg/kg, iv; assay type: ADME, organism-based; design: route intravenous, dose 10 mg/kg; procedure, shortened: as §1
[37] = Volume of distribution in C57 Black mouse brain at 10 mg/kg, iv; assay type: ADME, organism-based; procedure, shortened: as §2
[38] = Lipophilicity, logP of compound; assay type: physicochemical; details: octanol/water
[39] = Thermodynamic solubility of compound in PBS at 1 mg/ml after 24 hrs by LC-MS/MS analysis; assay type: physicochemical; details: read-out: Therm_solubility
Procedure, shortened: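 Compound was equilibrated at 1 mg/mL and at 0.1 mg/mL in PBS containing 5% (v/v) DMSO, for 24 h at 21 °C. Samples were centrifuged at 15,000 g for 10 min and the supernatant was quantified by LC-MS/MS, n = 3.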

[40] = Volume of distribution in C57 Black mouse muscle at 10 mg/kg, iv; assay type: ADME, organism-based, Muscle tissue; procedure, shortened: as §2
[41] = Efflux ratio of apparent permeability in MDCK-MDR1 cells at 10 uM after 30 mins by LC-MS/MS analysis; assay type: ADME, cell-based, Canis lupus familiaris; details: dog
Procedure, shortened: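 hMDR1-MDCK monolayers on filters; compound at 10 µM final in DMEM (from 10 mM DMSO stock) with 10 µM propranolol internal standard in donor. Transfer measured apical-to-basolateral and basolateral-to-apical over 30 min; receiver samples by LC-MS/MS; n = 3.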

CYP2C9 = CYP2C9 (Homo sapiens, UniProt P11712); test: Inhibition of human CYP2C9 using fluorogenic substrate incubated for 60 mins in presence of NADPH by fluorescence assay relative to control; assay type: ADME; details: probe fluorogenic substrate
Procedure, shortened: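 Baculosomes each expressing a single cDNA-derived human P450 isozyme were incubated with compound at 10 µM, a fluorogenic substrate and NADPH. Incubation was at 37 °C for at least 60 min before fluorescence was read, n = 3.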

[42] = Stability in human plasma assessed as parent compound remaining at 1 uM after 2 hrs by HPC-MS/MS analysis; assay type: ADME, cell-free; details: read-out: Stabilty; procedure, shortened: as §4
[43] = Toxicity in C57BL/6 mouse at 10 mg/kg, iv or po; assay type: organism-based; details: in vivo
[44] = Bioavailability in C57 Black mouse at 10 mg/kg, iv or po; details: in vivo

Chain of CYP2C9 (P11712 whole entry): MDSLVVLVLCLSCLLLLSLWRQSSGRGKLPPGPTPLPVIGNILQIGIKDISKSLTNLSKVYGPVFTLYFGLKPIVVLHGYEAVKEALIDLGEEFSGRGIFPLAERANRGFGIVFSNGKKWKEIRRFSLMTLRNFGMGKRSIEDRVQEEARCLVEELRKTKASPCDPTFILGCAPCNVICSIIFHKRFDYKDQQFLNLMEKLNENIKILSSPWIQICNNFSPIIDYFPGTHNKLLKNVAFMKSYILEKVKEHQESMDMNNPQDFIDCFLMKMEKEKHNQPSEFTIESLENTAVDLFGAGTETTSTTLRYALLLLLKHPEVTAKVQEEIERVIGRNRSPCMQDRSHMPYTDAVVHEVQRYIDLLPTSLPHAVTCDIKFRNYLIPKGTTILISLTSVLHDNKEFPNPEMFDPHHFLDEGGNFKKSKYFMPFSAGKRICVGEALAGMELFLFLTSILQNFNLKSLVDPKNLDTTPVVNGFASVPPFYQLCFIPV

AUC(0-t) [1]: 487 ng·h/mL
Cmax [2]: 1830 ng/mL
Tmax [3]: 1.8 min
Vd [4]: 3.06 L/kg
half-life at 1 µM [5]: 12 min
AUC(0-t) [6]: 4050 ng·h/mL
Cmax [7]: 4880 ng/mL
half-life [8]: 60 min
AUC [9]: 463 ng·h/mL
Cmax [10]: 587 ng/mL
half-life [11]: 66 min
AUC(0-inf) [12]: 1270 ng·h/mL
AUC [13]: 1260 ng·h/mL
Cmax [14]: 1100 ng/mL
AUC [15]: 320 ng·h/mL
AUC(0-t) [16]: 320 ng·h/mL
Cmax [17]: 552 ng/mL
AUC(0-inf) [18]: 1280 ng·h/mL
AUC [19]: 1220 ng·h/mL
half-life [20]: 34.2 min
IC50 [21]: 27 µM
half-life at 1 µM [22]: 3 min
CLH [23]: 346 µL/min
hepatic extraction ratio at 2 h, 1 µM [24]: 0.98
hepatic extraction ratio at 2 h, 1 µM [25]: 0.48
fraction unbound at 1 µM [26]: 0.0052
half-life at 1 µM [27]: 808 min
half-life at 1 µM [28]: 327 min
Tmax [29]: 15 min
Cmax [30]: 787 ng/mL
Tmax [31]: 1.8 min
AUC(0-t) [32]: 240 ng·h/mL
Vd [33]: 1.69 L/kg
Cmax [34]: 1430 ng/mL
AUC [35]: 763 ng·h/mL
Cmax [36]: 1030 ng/mL
Vd [37]: 1.83 L/kg
logP [38]: 4.79
solubility thermodynamic at 24 h [39]: 4 µg/mL (≈ 10.5 µM)
Vd [40]: 7.13 L/kg
efflux ratio at 0.5 h, 10 µM [41]: 0.9
inhibition at 1 h (CYP2C9): 74.2%
remaining at 2 h, 1 µM [42]: 80%
Bioavailability [44]: 21.4%
Structure (SMILES): O=C(CCCc1cccs1)N1CCN(c2ccc(C(F)(F)F)cc2)CC1
Activity [43]: Non-Toxic
